Reference: ChEMBL document CHEMBL1151863, “Discovery of thioether-bridged cyclic pentapeptides binding to Grb2-SH2 domain with high affinity” (Bioorg Med Chem Lett, 2009)
Numbered stars: 1 amine (or outer) side, 2 acyl side, 3 side chain; on linkers, the order of the positions; unused ones are H or OH. Bridge positions count the residues as written; N and C are the ends. Square brackets hold non-standard residues; d marks the D form. Peptide text beside a SMILES is read from it. pY = N[C@@H](Cc1ccc(OP(=O)(O)O)cc1)C(=O)O; X1 = O=C(C1(N[*:1])CCCNC1)[*:2]

Target: Growth factor receptor-bound protein 2 (Homo sapiens, UniProt P62993)
Sequence (P62993 whole entry, the tested form may be a part): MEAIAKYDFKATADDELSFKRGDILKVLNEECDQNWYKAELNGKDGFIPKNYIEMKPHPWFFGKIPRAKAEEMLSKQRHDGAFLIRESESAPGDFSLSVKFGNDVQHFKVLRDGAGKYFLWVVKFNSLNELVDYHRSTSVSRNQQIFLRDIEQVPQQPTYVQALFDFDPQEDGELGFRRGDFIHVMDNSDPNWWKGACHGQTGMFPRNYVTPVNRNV
Test: Binding affinity to GST-tagged recombinant Grb2 SH2 domain by Biacore assay
Summary of the method: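 Surface plasmon resonance (Biacore) binding to the Grb2-SH2 domain, reported as Kd. Values are means of two experiments, with standard deviation given.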

SMILES	Kd
NC(=O)C[C@H]1NC(=O)C2(CCCCC2)NC(=O)[C@@H](Cc2ccc(OP(=O)(O)O)cc2)NC(=O)C[S@@+]([O-])C[C@H](C(N)=O)NC(=O)[C@@H](Cc2ccc3ccccc3c2)NC1=O (single isomer, unassigned)	4800 nM
CC(C)[C@@H]1NC(=O)[C@H](CC(N)=O)NC(=O)C2(CCCNC2)NC(=O)[C@H](Cc2ccc(OP(=O)(O)O)cc2)NC(=O)CSC[C@@H](C(N)=O)NC1=O (some centres not stated) ({CH2CO}-[pY][X1]NVC-NH2; thioether N-5)	359 nM
